Rows were chosen to be rich in hits. Some 1.8% of all compounds tested hit in one or more screens of this group.
TCR-CD3 inh = inhibitors of human TCR-CD3 interaction. inhibition, % at 9.4 µM. hit rate 0.37% among 360,000. TAMRA-labeled TCR probe fluorescence, biochemical; in the data active = inhibition above about 19%;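 also: recombinant mutant TCR 2C K166C tagged with TAMRA read by polarization; 0% = receptor in buffer alone and 100% = receptor with positive control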
DDE Tn7 FP inh = inhibitors of Tn7 peptide binding to human fibrin DD(E); FP displacement of FITC-Tn7 peptide from fibrin DD(E); 0% = median of compound wells per plate; hit rate 0.13% among 370,000; inhibition, % at 8.3 µM; P02675;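 active = inhibition above the mean of compounds falling within the control limits plus 3 SD of them, cut at about 14% in these data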;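 also: 0% = plate median of compound wells and 100% = 10 µM Aha-Tn7 peptide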
Target sequence (P02675 whole entry, looked up): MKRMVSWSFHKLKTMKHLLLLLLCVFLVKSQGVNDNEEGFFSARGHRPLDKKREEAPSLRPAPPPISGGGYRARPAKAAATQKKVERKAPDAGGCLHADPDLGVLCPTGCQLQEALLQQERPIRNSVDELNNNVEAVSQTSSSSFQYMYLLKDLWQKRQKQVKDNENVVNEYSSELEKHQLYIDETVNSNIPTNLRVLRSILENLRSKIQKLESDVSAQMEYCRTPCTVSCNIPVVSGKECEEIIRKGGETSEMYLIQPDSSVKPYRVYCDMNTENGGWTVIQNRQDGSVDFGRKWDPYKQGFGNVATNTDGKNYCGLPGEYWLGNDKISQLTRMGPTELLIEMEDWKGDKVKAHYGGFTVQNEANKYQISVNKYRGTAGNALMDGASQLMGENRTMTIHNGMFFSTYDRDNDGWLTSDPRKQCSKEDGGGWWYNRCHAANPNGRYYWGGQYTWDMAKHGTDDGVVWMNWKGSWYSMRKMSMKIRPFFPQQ
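System: human fibrin DD(E); quantity: Fibrin-DD(E) at 2 µM final; also added: fluorescent Tn7 probe at 0.1 µM; compound dosing: single nominal test concentration of 8.3 µM per compound; schedule: 10 min preincubation, 3 h with tracer, room temperature; detection: fluorescence polarization of the labelled Tn7 tracer; repeats: one replicate per compound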
DDE Tn6 FP inh = DD(E)-Tn6 binding inhibition, primary FP screen | P02675 | Fibrin DD(E) TRITC-Tn6 fluorescence polarization displacement | inhibition, % at 8.3 µM | hit rate 0.21% among 370,000 | AID 720509;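 active = inhibition above a per-campaign cutoff: mean of compounds within control limits plus 3 SD, cut at about 15% in these data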;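 also: 0% = median of all compound wells on the plate and 100% = blocking peptide control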
SIAE primary = blocks human sialic acid acetylesterase; Q9HAT2; hit rate 0.69% among 370,000; AID 1053197; inhibition, % at 9.66 µM; SIAE FP-Rh probe binding, fluorescence polarization;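 active = inhibition above a cutoff: mean of compounds within the control limits plus 3 SD of those, cut at about 17% in these data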;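 also: 0% = plate median of compound wells and 100% = probe without SIAE protein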
HTRA1 inhibitor = inhibitors of human serine peptidase HTRA1. Q92743. recombinant HTRA1, FP-rhodamine activity-based probe, fluorescence polarization. inhibition, % at 5.96 µM. hit rate 0.5% among 340,000. AID 504803; in the data active = inhibition above about 36%;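 also: 0% = enzyme with DMSO and 100% = wells lacking enzyme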
mABHD4 FP = ABHD4 (mouse) inhibition, primary FP screen; purified mABHD4, FP-Rh probe fluorescence polarization; inhibition, % at 8.92 µM; hit rate 0.54% among 370,000; AID 720543;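 active = inhibition exceeding the mean over every tested compound plus 3 SD, cut at about 30% in these data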;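 also: 0% = plate median of compound wells and 100% = S159A mutant with DMSO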
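Assay system: wild-type mouse ABHD4 protein; compound: single nominal dose of 8.92 µM, 0.89% DMSO final; schedule: 45 min + 60 min at 25 °C; measured by: FP readout, ex 525 nm / em 598 nm; evaluation: % inhibition of FP-Rh probe binding versus controls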
Tn6 DDE ctr = counter-screen for inhibitors of Tn6 peptide binding to fibrin DD(E); shares compounds with DDE Tn6 FP inh; TRITC-Tn6 fluorescence polarization displacement; 0% = median of compound wells, not DMSO; inhibition, % at 8.3 µM; hit rate 2% among 680;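 active = inhibition above the mean of test compounds lying between the control limits plus 3 SD of those, cut at about 14% in these data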;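 also: 0% = median of compound wells and 100% = wells with Aha-Tn7 blocking peptide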
DDE Tn6 confirm = confirmation of inhibitors of Tn6 binding to human fibrin DD(E) | FP displacement of TRITC-Tn6 peptide from DD(E); 0% = per-plate median of test wells | inhibition, % at 8.3 µM | hit rate 10% among 680 | shares compounds with DDE Tn6 FP inh;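 active = inhibition above the mean of compounds lying within the control limits plus 3 SD, cut at about 16% in these data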;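 also: 100% = high control wells holding a competing inhibitor peptide at 10 µM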
Active calls of the source: *.

For COc1cc(/C=C/c2ccc3cccc(OC)c3n2)c(OC(C)=O)c([N+](=O)[O-])c1 the results were TCR-CD3 inh -3, DDE Tn7 FP inh 0, DDE Tn6 FP inh -1, SIAE primary 5, HTRA1 inhibitor 17 and mABHD4 FP 8.
Screening C[C@@H]1C(=O)N2N=Cc3cc4ccccc4cc3[C@H]2N2N=Cc3cc4ccccc4cc3[C@@H]12 returned DDE Tn7 FP inh 9, DDE Tn6 FP inh 0, SIAE primary 7 and mABHD4 FP 0.
For CCN=C1NC(c2ccc(F)cc2)C(C(=O)OC)=C(C)N1Cc1cccc(C(F)(F)F)c1 (stereo not drawn) the results were TCR-CD3 inh 11, DDE Tn7 FP inh -1, DDE Tn6 FP inh 0, SIAE primary 12 and mABHD4 FP 13.
CCCCCOCC1CC(C/C(C)=N/NC(N)=S)C(=O)O1 (stereo not drawn) was read as TCR-CD3 inh 7, DDE Tn7 FP inh 10, DDE Tn6 FP inh 15*, SIAE primary 4, HTRA1 inhibitor 2, mABHD4 FP 13, Tn6 DDE ctr -1 and DDE Tn6 confirm -11.
`O=C(Cn1[nH]c(=O)c2ccccc2c1=O)OCC(=O)c1ccccc1Cl` gave TCR-CD3 inh 1, DDE Tn7 FP inh 6, DDE Tn6 FP inh 16*, SIAE primary 14, HTRA1 inhibitor 0, mABHD4 FP 2, Tn6 DDE ctr 0 and DDE Tn6 confirm 0.
Nc1[nH]c(C(=O)c2ccc(Br)cc2)c(-c2ccccc2Cl)c1C(=O)NCCc1c[nH]c2ccccc12 was read as TCR-CD3 inh -10, DDE Tn7 FP inh 5, DDE Tn6 FP inh -1, SIAE primary 2 and mABHD4 FP 6.
Screening COc1ccc(-c2ncn(CCc3ccccc3OC)c2CC(C)C)cc1 returned TCR-CD3 inh 1, DDE Tn7 FP inh 6, DDE Tn6 FP inh -2, SIAE primary 3 and mABHD4 FP 8.
Screening C[C@@H]1Cc2c(O)c(O)cc(O)c2C(=O)O1 returned HTRA1 inhibitor 11.
Screening COCc1cc(N2CCN(C(=O)OC(C)(C)C)C[C@H]2C)ccc1N1CCN(Cc2ccccc2)[C@H](C)C1 returned TCR-CD3 inh 6, DDE Tn7 FP inh -2, DDE Tn6 FP inh 2, SIAE primary 6 and mABHD4 FP -8.
Screening O=[N+]([O-])c1ccc(CSc2nnc(-c3cccc(Cl)c3)n2Cc2ccco2)cc1 returned DDE Tn7 FP inh -1, DDE Tn6 FP inh 4, SIAE primary 10 and mABHD4 FP 5.
`Cc1ccccc1NC(=O)[C@@H]1CC(=O)O[C@@H]1c1ccccc1` gave DDE Tn7 FP inh -6, DDE Tn6 FP inh 5, SIAE primary -4 and mABHD4 FP 1.
CCCCCCCCN1C(=O)[C@@H](CC(=O)NCCC(C)C)C[C@@]2(C(=O)OC)C1=C[C@H](C(C)(C)C)O[C@@H]2C was read as TCR-CD3 inh 9, DDE Tn7 FP inh -5, DDE Tn6 FP inh 16*, SIAE primary -4, mABHD4 FP 3, Tn6 DDE ctr 2 and DDE Tn6 confirm -4.
For CCOC(=O)C1=C(N)Oc2ccc3ccccc3c2C1c1cccnc1 (stereo not drawn) the results were TCR-CD3 inh -2, DDE Tn7 FP inh 0, DDE Tn6 FP inh -7, SIAE primary -4, HTRA1 inhibitor -22 and mABHD4 FP -9.
Cc1ccccc1NS(=O)(=O)c1ccc(OCCNS(C)(=O)=O)cc1 was read as TCR-CD3 inh 6, DDE Tn7 FP inh 1, DDE Tn6 FP inh 17*, SIAE primary -10, HTRA1 inhibitor -2, mABHD4 FP 6, Tn6 DDE ctr -8 and DDE Tn6 confirm -13.
For Oc1ccc(C[C@H]2CNC(=S)N2C[C@H]2CCCN2C[C@H](Cc2ccccc2)N2C[C@H](Cc3ccc(O)cc3)N(CCc3ccccc3)C2=S)cc1 the results were TCR-CD3 inh 6, DDE Tn7 FP inh 3, DDE Tn6 FP inh 17*, SIAE primary -46, mABHD4 FP -38, Tn6 DDE ctr -2 and DDE Tn6 confirm -10.
`COc1ccc([C@H]2OC(=O)C[C@H]2C(=O)N2CCN(c3ccccc3Cl)CC2)cc1OC` gave DDE Tn7 FP inh 3, DDE Tn6 FP inh 1, SIAE primary -2 and mABHD4 FP -3.
CCCCCCC(=O)NC1CCCCN(C)C1=O (stereo not drawn) was read as TCR-CD3 inh 6, DDE Tn7 FP inh 2, DDE Tn6 FP inh 6, SIAE primary 4 and mABHD4 FP -1.
Screening Cc1nn(-c2ccccc2)cc1C(c1c(N)[nH]c(=S)[nH]c1=O)c1c(N)[nH]c(=S)[nH]c1=O returned TCR-CD3 inh 5, DDE Tn7 FP inh 1, DDE Tn6 FP inh 15*, SIAE primary -2, HTRA1 inhibitor -6, mABHD4 FP -3, Tn6 DDE ctr -7 and DDE Tn6 confirm -28.
For O=c1[nH]cnc2ccc([N+](=O)[O-])cc12 the results were TCR-CD3 inh -3, DDE Tn7 FP inh 0, DDE Tn6 FP inh 3, SIAE primary 5, HTRA1 inhibitor 3 and mABHD4 FP 9.
For CN(C(=O)C12CC3CC(CC(C3)C1)C2)C1(C)CCS(=O)(=O)C1 (stereo not drawn) the results were TCR-CD3 inh -1, DDE Tn7 FP inh -3, DDE Tn6 FP inh 15*, SIAE primary 3, HTRA1 inhibitor -1, mABHD4 FP 4, Tn6 DDE ctr 3 and DDE Tn6 confirm 0.
`COC(=O)C1=C(C)N(C)C(=NCc2cc(OC)c(OC)c(OC)c2)NC1c1cccc(C(F)(F)F)c1` (stereo not drawn) gave TCR-CD3 inh 4, DDE Tn7 FP inh -2, DDE Tn6 FP inh 6, SIAE primary 4 and mABHD4 FP 4.
`CCCCNC(=O)C1CCN(S(=O)(=O)c2ccc3c(c2)CC(C)N3C(=O)C2CC2)CC1` (stereo not drawn) gave TCR-CD3 inh 3, DDE Tn7 FP inh -5, DDE Tn6 FP inh 103*, SIAE primary -2, HTRA1 inhibitor 3, mABHD4 FP 1, Tn6 DDE ctr 1 and DDE Tn6 confirm 2.

Screening results: PubChem BioAssay, The Scripps Research Institute Molecular Screening Center
